From the RNAGym collection of RNA variant scans (doi:10.1126/science.aae0568)
Variants at the floor of the assay were thinned out.

B1: tRNA (parent)
chain: GUUCCGUUGGCGUAAUGGUAACGCGUCUCCCUCCUAAGGAGAAGACUGCGGGUUCGAGUCCCGUACGGAACG

Variants of: B1
Assay: yeast fitness relative to wild type (ratio to wild type); higher = fitter; tRNA-Arg(CCU), competitive growth, 37 C, YPD
How it was run: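 For this measurement, the tRNA-Arg(CCU) gene was varied by chemical synthesis at a 3% per-site mutation rate across 69 sites, and each variant was placed at the native genomic locus in Saccharomyces cerevisiae. The pooled strains went through a 24-hour competition in YPD at 37°C in six parallel replicates, with amplicons from start and end populations read by 100-nucleotide paired-end sequencing. Darwinian fitness relative to wild type followed from the change in each genotype's frequency. Genotypes needed ≥ 100 starting reads, and estimates < 0.5 were set to 0.5.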
GUUCCGUUCGCGUAAUGGUAACGCGUCUCCCUCCUAAGGAGAAGACUGCGCGUUCGAGUCCGGUACGGAACG showed a yeast fitness of no more than 0.5. GUUCCGUUCGCGUAAUGGCAACGUGUAUCCCUCCUAAGGAGAAGACUGCGGGUUCGAGUCCCGUACGGAACG showed a yeast fitness of no more than 0.5. With GUUCCGUUCGCGUAACGGUAACGCGUCUCCCUCCUAAGGAGCAGACUGCGGGUUCGAGUCCCGUACGGAACG the yeast fitness was no more than 0.5. In the case of GUUCCGUUCGCGUAAUGGUAACGCGUCUCCCUCCUAAGGAAAAGACUGCGGGUUUGAGACCCGUACGGAUCG, the yeast fitness is reported as no more than 0.5. GUUCCGUUCGCAUAAUGGUAACGCGUCUCCCUCCUAAGGAGAAGACUGCGGGUUCGAGUCCCGUACGGAACG gave a yeast fitness of 0.629. For GUUCCGUUCGCAUAAUGGUAACGCGUCUACCUCCUAAAGAGAAGACUGCGGGUUCGAGUCCCGUACGGGACG, the yeast fitness was no more than 0.5. GUUCCGUUCGCGUAACGGUAACGCGUCUCUCUCCUAAGGAGAAGACUGCGGGUUCGAGUCCCGUGCGGAACG gave a yeast fitness of no more than 0.5. GUUCCGUUCGCGUAAUGGUAACCCGUCUCGCUCCUAAGGAGAAAACUGCGGGUUCGACUCCCAUACGGAGCG gave a yeast fitness of no more than 0.5. Variant GUUCCGUUCGCGUAAUGGUAACGCGUCUCCCUCCUAAGCAGAAGACUGCGGGUUCGAGUCCCGUACGGAACG has a yeast fitness of 0.64. With GUUCCGUUCGCGUAAUGGCAACGCGUCUCCCUCCUAAGGAGAAGACUGCGGGUUCGAGUCCCGUACGGAACG the yeast fitness was 0.764. Variant GUUCCGUUCGCAUAAUGGUAACGCGUCUCCCUCCUAAGGAGAAGACUGCGGGUUCGAGUCCGGUACAGAACG has a yeast fitness of 0.618. In the case of GUUCCGUUCGCGUAAUGGUAACGCGUCUCCCUCCUAAGGAGAAGACUGCGGGUUCGAGUCCCGUACGCCACG, the yeast fitness is reported as no more than 0.5. GUUCCGUUCGCCUAAUGGUAACGCGUCUCCAUCCUAAGGUGAAGACUGCGGGUUCGAGUCCCGUACAGAACG gave a yeast fitness of 0.557. Variant GUUCCGUUCGCGUAAUGGUAACACGUCUCCCUCUUAAGGAGAAGACUGCGGGUUCGAGUCCCGUAGGGAACG has a yeast fitness of no more than 0.5. With GUUCCGUUCGCGUAAUAGCAACACGUCUCCCUCCUAAGGAGGAGACUGUGGGUUUGAGUCCCGUACGGAACG the yeast fitness was no more than 0.5. Work on GUUCCGUUCGCGUAAUAGCAACACGUCUCCCUCCUAAGGAGAAGACUGUGGGUUUGAGUCCCGUACGGAACG yielded a yeast fitness of no more than 0.5. GUUCCGUUCGCGUAAUAGCAACACGUCUCCCUCCUAAGGAGAAGACUGCGGGUUCGAGUCCCGUACUGAACG gave a yeast fitness of no more than 0.5. Variant GUUCCGUUCGCGAAAUGGUAACGCAUCUCCCUCCUAAGGCGAAGACUGCGGGUUCGCGUCACGUACAGAACG has a yeast fitness of 0.553. Variant GUUCCGUUCGCGUAAUGGUAACGCGUCUCCCUCCUAAGGAGAAGACUGCGGGUUCGACUCCCGUACGGAACG has a yeast fitness of 1.06. GUUCCGUUCGCGUAAUGGUAACGCGUCUCCCUCCUAAGGAGAAGACUGCGGGUUCGAAUCCCGUACGGAACG gave a yeast fitness of 0.869. Work on GUUCCGUUCGCGGAAUGGUAACGCGUCCCCCUCCUAAGGACACGUCCGGGGGGUCGAGUCCCGUACGGCACG yielded a yeast fitness of no more than 0.5. GUUCCGUUCGCGCAAUGGUCACGCGUCUCCCUCCUAAGGAGAAGACUGCGGGUUCGAGUCCCGUACGGAACG gave a yeast fitness of 0.706. Work on GUUCCGUUCGCGUAAGGGUAACGCGUCUACCUCCUAAGGAGAAGACUGCGGGUUCGAGUCCCGUAUGGAACG yielded a yeast fitness of no more than 0.5. GUUCCGUUCGCGUAAUGGUAACACGUCUCCCUCCUAAGGCGAAGACUGCGGGUUGGAGUCCCGUGCGGAACG gave a yeast fitness of no more than 0.5. For GUUCCGUUCGCGUAACGGUAACGCGUCUCCCUCCUAAGGAGAAGACUGCGGGUUCGAGUCCCGUAUGGAACG, the yeast fitness was no more than 0.5. Work on GUUCCGUUCGCGUAAUGGUAACGCGUCUCCCUCCUAAGGAGAACACUGCGGGUUCGAGUCCCGUAUGGAACG yielded a yeast fitness of 0.568. GUUCCGUUCGCGUAAUGGUAACACGUCUCCCUCCUAAGGCGAAGCCUGCGGGUUCGAGUCCCGUACGGAACG showed a yeast fitness of no more than 0.5. For GUUCCGUUCGCGUAAUGGAAACGCGUCUCCCUCCUAAGGAGAAGACUGCGGGUUCGAAUCCCGUGCGGAACG, the yeast fitness was no more than 0.5. Variant GUUCCGUUCGCGCAAUGGUAACGCGUCUCCCUCCUAAGGAGAAGACGGCGGGUUCGAGUCCCGUACGGAACG has a yeast fitness of no more than 0.5. GUUCCGUUCGCGUAAUCCUAACGCGUCUCCCUCCUAAGGAGAAGACUGCGGGUUCGAGUCCUGUACGGGACG gave a yeast fitness of 0.629. Work on GUUCCGUUCGCGUAAUGGUAACGCGUCUCCCUCCUAAAGAGAAGACUGCGGGUUCGCGUCCCGUACGGAACG yielded a yeast fitness of no more than 0.5. GUUCCGUUCGCGUAAUGCUAACGCGUCUCCCUCCUAAGGAGAAGACUGGGGGUUCGAGUCCCGUACGGAACG showed a yeast fitness of no more than 0.5. GUUCCGUUCGCGUAAUAGUAACGCGUCUCCCUCCUAAGGAGAAGACUGCGGGUUCGAGUCCCGCACGGAACG gave a yeast fitness of no more than 0.5. For GUUCCGUUCGCGCAAUGGUAACGCGUCUCGCUCCUAAGGAGAAGACUGCGGGUUCGAGUCUCGUACGGAACG, the yeast fitness was no more than 0.5. GUUCCGUUCGCGUAAUGGUAACGCGUCUCCCUCCUAAGGAAAAGACUGCGGGUUCGAGUGCCGUGCGGAACG showed a yeast fitness of no more than 0.5. GUUCCGUUCGCAUAAUGGUAACGCGUCUCCCUCCUAAGGAGAAGACUGCGGGUUCGAGUCGCGUACGGAACG showed a yeast fitness of no more than 0.5. With GUUCCGUUCGCGAAAUGGUAACGCAUCUCCCUCCUAAGGAGAAGACUGCGGGUUCGAGUCCCGUUCGGAACG the yeast fitness was no more than 0.5. Variant GUUCCGUUCGCGUAAUGGUAACGCGUCUCCCUCCUAAGGAGAAGACUGCGCGUUCGAAUCCCGUACGGAACG has a yeast fitness of no more than 0.5.
